Converted amounts (≈) assume the structure as drawn.
What was measured:
Glutamate racemase = molecular target: T1, Glutamate racemase (Helicobacter pylori J99, UniProt Q9ZLT0); experiment: Inhibition of Helicobacter pylori J99 glutamate racemase
T1 sequence (Q9ZLT0 whole entry): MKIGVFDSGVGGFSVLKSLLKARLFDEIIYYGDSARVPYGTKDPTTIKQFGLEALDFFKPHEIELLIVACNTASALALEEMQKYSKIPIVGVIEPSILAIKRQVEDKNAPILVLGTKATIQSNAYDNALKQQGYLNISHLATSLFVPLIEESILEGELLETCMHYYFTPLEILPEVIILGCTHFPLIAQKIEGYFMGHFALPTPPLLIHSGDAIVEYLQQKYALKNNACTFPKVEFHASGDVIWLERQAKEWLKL
How it was run: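 The racemase was expressed from the murI gene of H. pylori J99 chromosomal DNA. IC50 was taken as the mean of duplicate determinations, using a method cited from earlier work.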

Helicobacter pylori [1] = experiment: Antibacterial activity against wild type Helicobacter pylori 055; assay type: functional
[2] = Inhibition of Staphylococcus aureus MurI
[3] = Inhibition of Enterococcus faecalis MurI
[4] = Inhibition of Escherichia coli MurI
[5] = Plasma protein binding in mouse; assay type: ADME, cell-free; conditions: read-out: PPB (converted)
How it was run: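 Plasma protein binding in mouse plasma used a […] compound solution in a dialysis plasma well, incubated at 37 °C for 16 h. Free fraction came from the ratio of drug in buffer to drug in buffer plus plasma wells, both quantified by LC/MS.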

[6] = Clearance in mouse at 5 mg/kg, iv and 40 mg/kg, po; assay type: ADME, organism-based; conditions: in vivo
[7] = Oral bioavailability in mouse at 40 mg/kg; assay type: ADME, organism-based; conditions: in vivo
Helicobacter pylori [8] = experiment: Antibacterial activity against Helicobacter pylori infected in mouse assessed as log reduction CFU at 10 mg/kg administered BID for 2 days relative to untreated control; assay type: functional
Helicobacter pylori [9] = experiment: Antibacterial activity against AcrAB-TolC efflux pump-dificient Helicobacter pylori; assay type: functional
[10] = Intrinsic clearance in human liver microsomes at 2 uM assessed per mg of protein; assay type: ADME, Microsome; conditions: read-out: CLH
[11] = Intrinsic clearance in mouse liver microsomes at 2 uM assessed per mg of protein; assay type: ADME, Microsome; conditions: read-out: CLH
[12] = Half life in mouse at 5 mg/kg, iv and 40 mg/kg, po; assay type: ADME, organism-based; conditions: in vivo
[13] = Volume of distribution at steady state in mouse at 5 mg/kg, iv and 40 mg/kg, po; assay type: ADME, organism-based; conditions: in vivo, read-out: Vdss
[14] = Plasma protein binding in mouse at 10 uM after 16 hrs by Dianorm method; assay type: ADME, cell-free; conditions: read-out: PPB (converted)
Helicobacter pylori [15] = experiment: Ratio of MIC for wild type Helicobacter pylori 055 to MIC for AcrAB-TolC efflux pump-dificient Helicobacter pylori
[16] = Dissociation constant, pKa of the compound; assay type: physicochemical
Helicobacter pylori [17] = experiment: Antibacterial activity against Helicobacter pylori infected in mouse assessed as log reduction CFU at 40 mg/kg administered QID for 2 days relative to untreated control

SMILES	IC50 (Glutamate racemase) [nM]	MIC (Helicobacter pylori [1]) [µg/mL]	IC50 [2] [nM]	IC50 [3] [nM]	IC50 [4] [nM]	fraction unbound [5]	clearance [6] [mL/min/kg]	bioavailability [7] [%]	FC (Helicobacter pylori [8])	MIC (Helicobacter pylori [9]) [µg/mL]	microsomal CLint at 2 µM [10] [µL/min/mg]	microsomal CLint at 2 µM [11] [µL/min/mg]	half-life [12] [h]	Vd [13] [L/kg]	fraction unbound at 16 h, 10 µM [14]	Ratio (Helicobacter pylori [15])	pKa [16]	FC (Helicobacter pylori [17])
Cn1cc(S(C)(=O)=O)cc1-c1c2c(=O)n(C)c(=O)n(CC3CC3)c2nn1Cc1ccnc2ccc(Cl)cc12	34	2 (≈ 3.62 µM)	> 400000	> 400000	> 400000	0.03	15	13	–	–	–	–	–	–	–	–	–	–
CC(C)Cn1c(=O)n(C)c(=O)c2c(-c3ccncc3)n(Cc3cccc4ccccc34)nc21	–	–	> 400000	> 400000	> 400000	–	–	–	–	–	–	–	–	–	–	–	–	–
COc1c(N2CCO[C@@H](CN(C)C)C2)c(F)cc2c(=O)c(C(=O)O)cn(C3CC3)c12	–	–	–	–	–	–	–	–	5	–	–	–	–	–	–	–	–	–
Cn1cncc1-c1c2c(=O)n(C)c(=O)n(CC3CC3)c2nn1Cc1ccnc2ccc(Cl)cc12	41	2 (≈ 4.2 µM)	–	–	–	–	14	76	–	0.25 (≈ 0.525 µM)	< 17	21	0.7	1.2	> 0.969	–	–	–
CC#CCn1c(=O)c2c(-c3cc(C#N)cn3C)n(Cc3ccnc4ccc(Cl)cc34)nc2n(CC2CC2)c1=O	74	2 (≈ 3.72 µM)	–	–	–	–	–	–	–	2 (≈ 3.72 µM)	99	> 100	–	–	–	<=2	–	–
Cn1cc(C#N)cc1-c1c2c(=O)n(C)c(=O)n(CC3CC3)c2nn1Cc1ccnc2ccc(Cl)cc12	25	0.5 (≈ 1 µM)	> 400000	> 400000	> 400000	–	–	–	–	0.8 (≈ 1.6 µM)	14	50	–	–	–	<=2	–	–
C#CCn1c(=O)c2c(-c3cncn3C)n(Cc3ccnc4ccc(Cl)cc34)nc2n(CC2CC2)c1=O	24	2 (≈ 4 µM)	–	–	–	–	20	100	–	0.5 (≈ 1 µM)	< 14	18	2.1	3.6	0.96	–	7.2	1
Cn1cncc1-c1c2c(=O)n(CC3CC3)c(=O)n(CC3CC3)c2nn1Cc1ccnc2ccc(Cl)cc12	69	2 (≈ 3.88 µM)	–	–	–	–	–	–	–	0.9 (≈ 1.74 µM)	< 14	44	–	–	–	<=2	–	–
C=CCn1c(=O)c2c(-c3nc(C#N)cn3C)n(Cc3ccnc4ccc(Cl)cc34)nc2n(CC2CC2)c1=O	250	2 (≈ 3.8 µM)	–	–	–	–	–	–	–	4 (≈ 7.59 µM)	> 100	> 100	–	–	–	<=2	–	–
C#CCn1c(=O)c2c(-c3cc(C#N)cn3C)n(Cc3ccnc4ccc(Cl)cc34)nc2n(CC2CC2)c1=O	28	0.75 (≈ 1.43 µM)	–	–	–	–	–	–	–	0.3 (≈ 0.573 µM)	< 14	16	–	–	–	<=2	–	–

Reference: ChEMBL document CHEMBL2086265, “Design of inhibitors of Helicobacter pylori glutamate racemase as selective antibacterial agents: incorporation of imidazoles onto a core pyrazolopyrimidinedione scaffold to improve bioavailabilty” (Bioorg Med Chem Lett, 2012)
